Values after ≈ are worked out from the molar mass of the structure shown.

Series [1] relates to Candida albicans. The series can be described thus: Antifungal activity against Candida albicans ATCC 10261 at 35 degC after 48 to 96 hrs by broth microdilution test. It is filed as functional. Conditions: for MFC: Candida albicans, ATCC 10261, read-out: MFC. In outline: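 Minimal fungicidal concentration for Candida. […] MFC is the lowest concentration allowing fewer than two colonies (99% killing).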
In general terms: In broth dilution the organism is exposed to a series of concentrations in liquid medium.

Series [2] can be described thus: Cytotoxicity against human U937 cells assessed as reduction of cell viability after 24 hrs by MTT assay. It is filed as cell-based, U-937. The method, boiled down:
(§1)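 U937 and K562 cells, from ATCC, plated at 5 × 10^4/mL in phenol-red-free RPMI-1640 with 20% FBS and penicillin/streptomycin. Compounds added 2 h later at 25–100 µg/mL, then 24 h at 37 °C. MTT at 1 mg/mL for 3 h, formazan dissolved in isopropanol with 0.1 N HCl, absorbance read at 570 nm. CC50 is the concentration reducing viability by 50% versus the drug-free control.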

Series [3] deals with Arthrodermataceae. The experiment in a line: Antifungal activity against dermatophytes at 28 degC after 5 days by broth microdilution test. Conditions: for MFC: Arthrodermataceae.
Series [4] has as its system Candida albicans. The experiment in a line: Antifungal activity against fluconazole-resistant Candida albicans isolated from oropharyngeal or vaginal disease patient after 48 hrs by broth microdilution test. It is filed as functional.
In series [5] the test system is Candida albicans. The experiment in a line: Antifungal activity against fluconazole-sensitive Candida albicans Fe40 at 35 degC after 48 hrs by broth microdilution test. It is filed as functional. In outline:
(§2)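 Broth microdilution per NCCLS M27-A2. Stocks in 100% DMSO, diluted in RPMI 1640 with 0.165 M MOPS at pH 7.0; final range 0.25–128 µg/mL. Inoculum 1000–5000 cells/mL from SDA subcultures. […] C. parapsilosis ATCC22019 served as QC strain.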

Series [6] in a line: Cytotoxicity against human K562 cells after assessed as reduction of cell viability 24 hrs by MTT assay. The class given is cell-based. The method, boiled down:
as §1
For orientation: Formazan colour is commonly taken as a measure of viable cells.

Series [7] has as its system Candida albicans. The experiment in a line: Antifungal activity against Candida albicans ATCC 10261 at 35 degC after 48 hrs by broth microdilution test. It is filed as functional. Conditions: Candida albicans, ATCC 10261, 48 h; for MIC: read-out: MIC; for MIC50: read-out: MIC50; for MIC90: read-out: MIC90. The method, boiled down: as §2
The test system of series [8] is Arthrodermataceae. The series can be described thus: Antifungal activity against dermatophytes at 28 degC after 48 to 96 hrs by broth microdilution test.
In the next series the test system is Candida parapsilosis. The experiment in a line: Antifungal activity against Candida parapsilosis ATCC 22019 at 35 degC after 48 hrs by broth microdilution test. The class given is functional. The following applies: Lodderomyces parapsilosis, ATCC 22019, 48 h; for MFC: read-out: MFC; for MIC: read-out: MIC. The method, boiled down:
as §2

Series [9] can be described thus: Therapeutic index, ratio of CC50 for human U937 cells to MIC90 for Candida albicans ATCC 10261. The class given is cell-based, U-937. In outline:
(§3)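 Therapeutic index calculated as CC50 in the given cell line divided by MIC90.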

For series [10], the system named is Arthrodermataceae. The series can be described thus: Antifungal activity against dermatophytes at 28 degC after 7 days by broth microdilution test. The class given is functional. The following applies: 168 h. The method, boiled down:
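Ten clinical isolates (two M. canis, five M. gypseum, three T. mentagrophytes) tested by NCCLS M38-A broth microdilution in MOPS-buffered RPMI 1640, pH 7.0, over 0.25–128 µg/mL. Conidial/hyphal suspension from PDA slants (28 °C, 7 days) adjusted to 65–70% transmittance at OD530, then diluted 1:50.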

A short description of series [11]: Therapeutic index, ratio of CC50 for human K562 cells to MIC90 for Candida albicans ATCC 10261. The class given is cell-based. In outline: as §3

A word on the MFC: it is the smallest concentration meeting the test's criterion for killing the fungus. The term CC50 denotes the concentration at which the toxic effect on the cells reaches its halfway point. A word on the MIC: it is the least concentration at which growth counts as inhibited. Broadly, the MIC50 is an inhibitory concentration at the 50% level, which refers to growth in some studies and to a panel of isolates in others. The term MIC90 denotes the lowest concentration that inhibits either 90% of growth or 90% of the strains tested, depending on the study. Take `CC(=O)N1CCN(c2ccc(OCC3COC(Cn4ccnc4)(c4ccc(Cl)cc4Cl)O3)cc2)CC1` (stereo not given) [KETOCONAZOLE]: the figures for the MFC50 against Candida albicans [1] and against Arthrodermataceae [8] were 16 µg/mL (≈ 30.1 µM) and 8 µg/mL (≈ 15.1 µM), respectively. Moreover, the figures for the MFC90 with Candida albicans [1] and with Arthrodermataceae [3] were 32 µg/mL (≈ 60.2 µM) and 8 µg/mL (≈ 15.1 µM), respectively. Also, the MFC in the series on Candida albicans [1] is 16.3 µg/mL (≈ 30.7 µM); against Arthrodermataceae [3] it was 6.6 µg/mL (≈ 12.4 µM); in the series with Candida parapsilosis it was 0.5 µg/mL (≈ 0.941 µM). Besides, the CC50 at 24 h in [2] was 125 µM; in [6] it was 102 µM. Besides, the MIC against Candida albicans [4] came to 20 µg/mL (≈ 37.6 µM); against Candida albicans [5] it was 4 µg/mL (≈ 7.53 µM); in the series with Candida albicans [7], 5.9 µg/mL (≈ 11.1 µM); with Candida parapsilosis, 0.06 µg/mL (≈ 0.113 µM); with Arthrodermataceae [10] it was 1.6 µg/mL (≈ 3.01 µM). Also, the MIC50 in the series with Candida albicans [7] was determined as 4 µg/mL (≈ 7.53 µM); with Arthrodermataceae [10] it was 1 µg/mL (≈ 1.88 µM). Moreover, the MIC90 came to 8 µg/mL (≈ 15.1 µM) in the series on Candida albicans [7] and 2 µg/mL (≈ 3.76 µM) against Arthrodermataceae [10]. Moreover, the selectivity ratio in series [9] amounted to 15.6; in series [11] it was 12.8.

As to `Clc1ccc(COC(Cn2ccnc2)c2ccc(Cl)cc2Cl)c(Cl)c1` (stereo not given) [MICONAZOLE], the MFC50 against Candida albicans [1] came out at 8 µg/mL (≈ 19.2 µM); with Arthrodermataceae [8], 2 µg/mL (≈ 4.81 µM). Besides, the MFC90 against Candida albicans [1] amounted to 16 µg/mL (≈ 38.4 µM); with Arthrodermataceae [3] it was 4 µg/mL (≈ 9.61 µM). Further, the MFC in the series with Candida albicans [1] came to 12.2 µg/mL (≈ 29.3 µM); in the series on Arthrodermataceae [3] it was 3 µg/mL (≈ 7.21 µM); with Candida parapsilosis, 0.5 µg/mL (≈ 1.2 µM). For the same compound, the CC50 at 24 h stood at 120 µM in series [2] and 80 µM in series [6]. Besides, the MIC turned out to be 3 µg/mL (≈ 7.21 µM) in the series on Candida albicans [4]; 4 µg/mL (≈ 9.61 µM) with Candida albicans [5]; 3.25 µg/mL (≈ 7.81 µM) in the series with Candida albicans [7]; 1 µg/mL (≈ 2.4 µM) in the series on Candida parapsilosis; 0.9 µg/mL (≈ 2.16 µM) against Arthrodermataceae [10]. Also, the results for the MIC50 with Candida albicans [7] and with Arthrodermataceae [10] were 4 µg/mL (≈ 9.61 µM) and 1 µg/mL (≈ 2.4 µM), respectively. The results for the MIC90 in the series on Candida albicans [7] and against Arthrodermataceae [10] were 4 µg/mL (≈ 9.61 µM) and 1 µg/mL (≈ 2.4 µM), respectively. Moreover, the selectivity ratio in series [9] came out at 30; in [11], 20.

Regarding `Cc1ccc(OC(CCn2ccnc2)c2ccc(Cl)cc2)cc1` (stereo not given), the MFC50 worked out at 8 µg/mL (≈ 24.5 µM) against Candida albicans [1] and 32 µg/mL (≈ 97.9 µM) against Arthrodermataceae [8]. The values for the MFC90 against Candida albicans [1] and with Arthrodermataceae [3] were 16 µg/mL (≈ 49 µM) and 32 µg/mL (≈ 97.9 µM), respectively. The MFC in the series with Candida albicans [1] was found to be 10 µg/mL (≈ 30.6 µM); against Arthrodermataceae [3], 28.8 µg/mL (≈ 88.1 µM); in the series on Candida parapsilosis, 4 µg/mL (≈ 12.2 µM). Also, the CC50 at 24 h in series [2] came out at 325 µM; in series [6], 227 µM. The MIC came to 5.6 µg/mL (≈ 17.1 µM) against Candida albicans [4]; 2 µg/mL (≈ 6.12 µM) against Candida albicans [5]; 3.2 µg/mL (≈ 9.79 µM) with Candida albicans [7]; 2 µg/mL (≈ 6.12 µM) in the series on Candida parapsilosis; 4.6 µg/mL (≈ 14.1 µM) against Arthrodermataceae [10]. Also, the results for the MIC50 with Candida albicans [7] and in the series on Arthrodermataceae [10] were 2 µg/mL (≈ 6.12 µM) and 4 µg/mL (≈ 12.2 µM), respectively. For the same compound, the MIC90 in the series with Candida albicans [7] came to 4 µg/mL (≈ 12.2 µM); with Arthrodermataceae [10] it was 8 µg/mL (≈ 24.5 µM). Moreover, the figures for the selectivity ratio in series [9] and in series [11] were 81.3 and 56.8, respectively.

The values above are taken from ChEMBL document CHEMBL1157464, “1-[(3-Aryloxy-3-aryl)propyl]-1H-imidazoles, new imidazoles with potent activity against Candida albicans and dermatophytes. Synthesis, structure-activity relationship, and molecular modeling studies” (J Med Chem, 2008).
